Measurements as given in ChEMBL document CHEMBL1914430, “Synthesis of some new 1,3,5-trisubstituted pyrazolines bearing benzene sulfonamide as anticancer and anti-inflammatory agents” (Bioorg Med Chem Lett, 2011).

Key:
Format in all cases: functional
HOP-62 = experiment: Anticancer activity against human HOP62 cells after 48 hrs; settings: HOP-62, 48 h
In short: (§1)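 NCI Drug Evaluation Branch 60-cell-line screen across leukemia, melanoma, lung, colon, CNS, ovarian, renal, prostate and breast panels. The incubation period is 48 h. Parameters are derived from dose–response data: GI50 is the concentration giving 50% decrease in net growth, TGI is total growth inhibition, and LC50 is net 50% loss of initial cells. Values beyond the tested range are reported as greater or less than the maximum or minimum concentration.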

OVCAR-5 = experiment: Anticancer activity against human OVCAR5 cells after 48 hrs; settings: OVCAR-5, 48 h
In short: (§2)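 NCI 60-line panel protocol with a 48 h incubation. Per line: GI50 = concentration giving 50% decrease in net cell growth; TGI = total growth inhibition; LC50 = net 50% loss of initial cells. When the level was not reached or was exceeded, the value is given as greater or less than the highest or lowest concentration tested.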

MDA-MB-468 = experiment: Anticancer activity against human MDA-MB-468 cells after 48 hrs; settings: MDA-MB-468, 48 h; in short: as §1
SNB-75 = experiment: Anticancer activity against human SNB75 cells after 48 hrs; settings: SNB-75, 48 h; in short: as §2
EKVX = experiment: Anticancer activity against human EKVX cells after 48 hrs; in short: as §1
PC-3 = experiment: Anticancer activity against human PC3 cells after 48 hrs; settings: PC-3, 48 h; in short: as §2
ACHN = experiment: Anticancer activity against human ACHN cells after 48 hrs; in short: as §1
RPMI-8226 = experiment: Anticancer activity against human RPMI8226 cells after 48 hrs; settings: RPMI-8226, 48 h; in short: as §2
NCI-H322M = experiment: Anticancer activity against human NCI-H322M cells after 48 hrs; in short: as §2
SF-539 = experiment: Anticancer activity against human SF539 cells after 48 hrs; settings: SF-539, 48 h; in short: as §2
Rattus norvegicus [1] = experiment: Antiinflammatory activity in Wistar rat assessed as inhibition of carrageenan-induced hind paw edema at 20 mg/kg, po administered 30 mins before carrageenan challenge measured after 5 hrs by plethysmometer
In short: (§3)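 Wistar rats of either sex, 150–175 g, fasted 16 h, n = 6 per group. Compound given orally at 20 mg/kg as a suspension in 1% CMC in water (10 mL/kg); controls got vehicle only. After 30 min, 0.1 mL of 1% carrageenan in saline was injected subplantar into the left hind paw. Paw volume was measured by plethysmometer at 0, 3 and 5 h. Inhibition = (1 − Vt/Vc) × 100, reported as mean ± SEM.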

MOLT-4 = experiment: Anticancer activity against human MOLT4 cells after 48 hrs; settings: MOLT-4, 48 h; in short: as §2
SK-MEL-28 = experiment: Anticancer activity against human SK-MEL-28 cells after 48 hrs; settings: SK-MEL-28, 48 h; in short: as §2
NCI/ADR-RES = experiment: Anticancer activity against human NCI/ADR-RES cells after 48 hrs; in short: as §2
SK-MEL-2 = experiment: Anticancer activity against human SK-MEL-2 cells after 48 hrs; settings: SK-MEL-2, 48 h; in short: as §2
IGROV-1 = experiment: Anticancer activity against human IGROV1 cells after 48 hrs; settings: IGROV-1, 48 h; in short: as §1
OVCAR-3 = experiment: Anticancer activity against human OVCAR3 cells after 48 hrs; settings: OVCAR-3, 48 h; in short: as §2
A498 = experiment: Anticancer activity against human A498 cells after 48 hrs; settings: A498, 48 h; in short: as §1
TK-10 = experiment: Anticancer activity against human TK10 cells after 48 hrs; settings: TK-10, 48 h
In short: (§4)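 NCI ~60 human tumour cell line panel with a 48 h incubation. GI50 is the concentration giving a 50% fall in net growth, TGI gives total growth inhibition, and LC50 gives a net 50% loss of initial cells. An effect not reached or exceeded is reported as greater or less than the highest or lowest concentration tested.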

HOP-92 = experiment: Anticancer activity against human HOP92 cells after 48 hrs; settings: HOP-92, 48 h; in short: as §1
Malme-3M = experiment: Anticancer activity against human MALME-3M cells after 48 hrs; in short: as §1
HCT-15 = experiment: Anticancer activity against human HCT15 cells after 48 hrs; settings: HCT-15, 48 h; in short: as §1
SNB-19 = experiment: Anticancer activity against human SNB19 cells after 48 hrs; settings: SNB-19, 48 h; in short: as §2
CAKI-1 = experiment: Anticancer activity against human Caki1 cells after 48 hrs; settings: CAKI-1, 48 h; in short: as §1
786-0 = experiment: Anticancer activity against human 786-0 cells after 48 hrs; settings: 786-0, 48 h; in short: as §1
COLO 205 = experiment: Anticancer activity against human COLO205 cells after 48 hrs; settings: COLO 205, 48 h; in short: as §1
Rattus norvegicus [2] = experiment: Antiinflammatory activity in Wistar rat assessed as inhibition of carrageenan-induced hind paw edema at 20 mg/kg, po administered 30 mins before carrageenan challenge measured after 3 hrs by plethysmometer; in short: as §3
T47D = experiment: Anticancer activity against human T47D cells after 48 hrs; in short: as §4
NCI-H226 = experiment: Anticancer activity against human NCI-H226 cells after 48 hrs; settings: NCI-H226, 48 h; in short: as §2
[3] = read-out: LC50 (the source's name)

## COc1ccc(C2CC(c3cc(Cl)c(C)cc3O)=NN2c2ccc(S(N)(=O)=O)cc2)cc1OC (configuration not stated)
HOP-62
  GI50: 3.92 µM
  LC50 (concentration for 50% net loss of initial cells): 52.4 µM
  TGI: 14.1 µM
OVCAR-5
  GI50: 2250 nM
  LC50: 27.8 µM
  TGI: 6.36 µM
MDA-MB-468
  GI50: 2580 nM
  TGI: 9.51 µM
MDA-MB-468; [3]
  CC50: > 100 µM
SNB-75
  GI50: 2700 nM
  TGI: 97.2 µM
SNB-75; [3]
  CC50: > 100 µM
EKVX
  GI50: 4.15 µM
  TGI: 100 µM
EKVX; [3]
  CC50: > 100 µM
PC-3
  GI50: 2610 nM
  TGI: 13.7 µM
PC-3; [3]
  CC50: > 100 µM
ACHN
  GI50: 3.15 µM
  TGI: 12.2 µM
ACHN; [3]
  CC50: > 100 µM
RPMI-8226
  GI50: 4.1 µM
  LC50 (concentration for net 50% loss of initial cells): > 100 µM
  TGI: 100 µM
NCI-H322M
  GI50: 4.45 µM
  LC50 (net 50% loss of initial cells): > 100 µM
  TGI: 39.7 µM
SF-539
  GI50: 2100 nM
  LC50 (concentration causing net 50% loss of initial cells): 12 µM
  TGI: 4.75 µM
Rattus norvegicus [1]
  inhibition in vivo at 20 mg/kg: 68.3%
MOLT-4
  GI50: 5.29 µM
  LC50: > 100 µM
  TGI: > 100 µM
SK-MEL-28
  GI50: 4.29 µM
  TGI: 17.7 µM
SK-MEL-28; [3]
  CC50: 62.7 µM
NCI/ADR-RES
  GI50: 3.39 µM
  TGI: 14.1 µM
NCI/ADR-RES; [3]
  CC50: > 100 µM
SK-MEL-2
  GI50: 5.87 µM
  LC50: > 100 µM
  TGI: 32.7 µM
IGROV-1
  GI50: 2340 nM
  LC50 (net 50% loss of initial cells): 28.8 µM
  TGI: 5.46 µM
OVCAR-3
  GI50: 3.37 µM
  LC50 (concentration giving 50% net loss of initial cells): 77.5 µM
  TGI: 9.8 µM
A498
  GI50: 3.98 µM
  TGI: 24.7 µM
A498; [3]
  CC50: > 100 µM
TK-10
  GI50: 3.97 µM
  LC50: > 100 µM
  TGI: 18.4 µM
HOP-92
  GI50: 1810 nM
  TGI: 7.42 µM
HOP-92; [3]
  CC50: > 100 µM
Malme-3M
  GI50: 3.65 µM
  TGI: 24.6 µM
Malme-3M; [3]
  CC50: > 100 µM
HCT-15
  GI50: 3.32 µM
  TGI: 20.2 µM
HCT-15; [3]
  CC50: > 100 µM
SNB-19
  GI50: 5.53 µM
  TGI: 89.3 µM
SNB-19; [3]
  CC50: > 100 µM
CAKI-1
  GI50: 2780 nM
  LC50 (concentration giving 50% net loss of initial cells): > 100 µM
786-0
  GI50: 2370 nM
  TGI: 5.04 µM
786-0; [3]
  CC50: > 100 µM
COLO 205
  GI50: 1930 nM
  LC50 (concentration giving net 50% loss of initial cells): 6.02 µM
  TGI: 3.41 µM
Rattus norvegicus [2]
  inhibition in vivo at 20 mg/kg: 60.5%
T47D
  GI50: 3.1 µM
  TGI: 13.3 µM
T47D; [3]
  CC50: > 100 µM
NCI-H226
  GI50: 5.62 µM
  TGI: 23.1 µM
NCI-H226; [3]
  CC50: 86.4 µM
